“And” between values parts separate entries of the source, which are not always exact repeats. Identical values can stand only once.
What was measured:
[1] = test system: recurrent RB-positive glioblastoma; details: 22 patients; cited from earlier work
CDK4/6 = details: read-out: in vitro IC50 for inhibition of CDK4/6 kinase activity; cited from earlier work
[2] = assay type: in vivo, human
[3] = plasma pharmacokinetics in recurrent glioblastoma patients; assay type: in vivo, human
Procedure, shortened: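 Patients took 900 mg oral daily. Blood was drawn before dosing and 0.5, 1, 2, 4, 6, 8 and 24 h after the fourth dose. Plasma was held at −80 °C. Totals were measured by validated LC-MS/MS, and unbound levels as total × fraction unbound (equilibrium dialysis). Noncompartmental analysis gave Cmax, Tmax, AUCτ and CL/F (dose/AUCτ), summarised as mean, median, range and coefficient of variation.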

[4] = test system: phosphorylation of FOXM1 (pFOXM1); assay: tumor pharmacodynamics, pFOXM1 immunohistochemistry; assay type: in vivo, human; details: P = 0.142, primarily at 8-hour postdose
Procedure, shortened: (§1)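 Patients took 900 mg/d oral for 5 days, with resection 2, 8 or 24 h after the last dose. Surgical FFPE tissue and matched archival tissue from the initial resection were stained together on an automated platform, with positive and no-primary controls. Antibodies: pRB 1:400, pFOXM1 1:200, MIB-1 1:100, cleaved caspase-3 1:300. Nuclear % positive cells were compared by paired t-test on log values (two-sided 5%), also after normalising to the untreated historical-control median, overall and per arm.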

recurrent glioblastoma = assay: pharmacokinetic/pharmacodynamic-guided expansion cohort, clinical response; assay type: in vivo, human
[5] = safety and tolerability in glioblastoma patients; details: human, in vivo
[6] = test system: apoptotic marker cleaved caspase-3; assay: tumor pharmacodynamics, cleaved caspase-3 immunohistochemistry; assay type: in vivo, human; details: P = 0.19
Procedure, shortened: as §1

pS6 = assay: longitudinal tissue analysis, pS6 immunohistochemistry; assay type: in vivo, human; details: 3 patients
Procedure, shortened: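 Samples were from expansion-cohort patients (600 mg daily, 21 days on/7 off) re-resected at recurrence. Enhancing tumor was collected. Archival, Phase 0 surgical and post-treatment FFPE tissue was immunostained on an automated platform (anti-pS6 1:100). The software nuclear function quantified % positive cells.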

p4EBP1 = assay: longitudinal tissue analysis, p4EBP1 immunohistochemistry; assay type: in vivo, human; details: 3 patients
[7] = test system: proliferative marker MIB-1; assay: tumor pharmacodynamics, MIB-1 immunohistochemistry; assay type: in vivo, human; details: vs archival tissue, P = 0.039
Procedure, shortened: as §1

[8] = test system: phosphorylation of RB (pRB); assay: tumor pharmacodynamics, pRB immunohistochemistry; assay type: in vivo, human
Procedure, shortened: as §1

[9] = 2 to 24 hours after fifth 900 mg dose
[10] = human, non-enhancing tumor region, oral, 900 mg

CC(=O)c1c(C)c2cnc(Nc3ccc(N4CCNCC4)cn3)nc2n(C2CCCC2)c1=O [Palbociclib]
clinical efficacy in terms of prolonging PFS [1]: limited clinical efficacy

CN(C)C(=O)c1cc2cnc(Nc3ccc(N4CCNCC4)cn3)nc2n1C1CCCC1 [ribociclib, Ribociclib]
IC50 (CDK4/6): 0.04 µM | mean unbound concentration in enhancing tumor region [2, 9]: 2.152 µmol/kg and 2.152 ± 1.559 µmol/kg | mean unbound concentration in non-enhancing tumor region [2, 9]: 0.560 µmol/kg and 0.560 ± 0.364 µmol/kg | concentration at 2 h [2, 10]: 510 nM | concentration at 8 h [2, 10]: 600 nM | concentration at 24 h [2, 10]: 350 nM | half-life ([3]; human, plasma, po, 900 mg): 13.5 h | coefficient variation in drug exposure (Cmax, Ctrough, AUC0-24h) ([3]; inter-individual, among 12 patients): about 50% | fluctuation of unbound plasma concentration, trough to peak ([3]; steady-state, 900 mg daily): 3.4 fold | unbound plasma concentration, mean peak level ([3]; steady-state, 900 mg daily): 440 nM | unbound plasma concentration, mean trough level ([3]; steady-state, 900 mg daily): 130 nM | pFOXM1 levels after normalization with historical control samples [4]: downward trend | Phase 0 responders based on pharmacokinetic and pharmacodynamic results (recurrent glioblastoma; 6 of 8 patients with histologically evident recurrence): 75% | PFS6 (recurrent glioblastoma; expansion cohort, 6 patients): 16.7% | median OS (recurrent glioblastoma; expansion cohort, 6 patients): 7.8 months | median PFS (recurrent glioblastoma; expansion cohort, 6 patients, 600 mg daily 21 days on/7 days off): 9.7 weeks | clinical efficacy of monotherapy (recurrent glioblastoma; recurrent glioblastoma): limited clinical efficacy | maximum tolerated dose [5]: 900 mg daily | cleaved caspase-3 change after Phase 0 exposure [6]: trended towards a concomitant increase | pS6 positive cells (pS6; matched Phase 0 samples): 21.3% | pS6 positive cells (pS6; post-treatment specimens): 36.7% | p4EBP1 positive cells (p4EBP1; matched Phase 0 samples): 2.8% | p4EBP1 positive cells (p4EBP1; post-treatment specimens): 31.2% | MIB-1 change after Phase 0 exposure [7]: significantly reduced | patients with > 20% decrease in pRB levels ([8]; 9 of 12 Phase 0 patients, vs matched archival tissue): 75% | average decrease in pRB levels ([8]; 12 treated patients, 900 mg/d for 5 days): 50% | pRB positive cells ([8]; Phase 0 operation specimens, 3 re-resected patients): 7.4% | pRB positive cells ([8]; post-treatment (recurrence after monotherapy), 3 patients): 19.96%

From article PMC6863147 (Clinical cancer research : an official journal of the …, 2019)
